Data on 15 compounds can be found in ChEMBL document CHEMBL4330099, “Lead generation and optimization of novel GPR119 agonists with a spirocyclic cyclohexane structure” (Bioorg Med Chem Lett, 2019).

Molecules are shown by their SMILES. ≈ marks a conversion by molar mass, not a printed value.

Data set [1] has as its target T1, Glucose-dependent insulinotropic receptor (Homo sapiens, UniProt Q8TDV5).
T1 sequence (Q8TDV5 whole entry): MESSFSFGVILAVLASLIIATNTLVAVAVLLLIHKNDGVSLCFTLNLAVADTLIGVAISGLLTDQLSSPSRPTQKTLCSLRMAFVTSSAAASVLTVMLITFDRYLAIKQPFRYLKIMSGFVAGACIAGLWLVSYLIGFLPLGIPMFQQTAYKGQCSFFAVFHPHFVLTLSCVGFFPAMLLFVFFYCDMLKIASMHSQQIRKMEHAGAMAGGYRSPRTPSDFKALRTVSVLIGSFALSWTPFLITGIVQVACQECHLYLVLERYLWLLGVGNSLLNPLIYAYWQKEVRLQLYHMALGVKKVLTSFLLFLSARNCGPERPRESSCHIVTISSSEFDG
The data set can be described thus: Agonist activity at human GPR119 expressed in HEK293 cells assessed as intracellular cAMP accumulation after 30 mins by HTRF assay. It is filed as functional, cell-based. The procedure, abridged: (§1)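 Anti-cAMP cryptate in lysis buffer was then added for 3 h at room temperature in the dark, and cAMP was read by HTRF. EC50 is the concentration giving 50% of the maximal OEA response; intrinsic activity is expressed as % of OEA (100%).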
(cAMP levels reflect the balance of adenylyl cyclase and phosphodiesterase activity.)

Data set [2] concerns the target T2, Glucose-dependent insulinotropic receptor (Homo sapiens) (UniProt Q8TDV5).
T2 sequence (whole entry): T1 sequence (Q8TDV5 whole entry)
The data set can be described thus: Intrinsic activity at human GPR119 expressed in HEK293 cells assessed as intracellular cAMP accumulation after 30 mins by HTRF assay relative to oleoylethanolamide. Type of data set: functional, cell-based. In outline:
as §1

A short description of data set [3]: Solubility of the compound in FeSSIF. Type of data set: physicochemical.
Data set [4] in a line: Solubility of the compound in Japanese pharmacopoeia first fluid at pH 1.2. It is filed as physicochemical. The procedure, abridged:
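Solubility was measured in Japanese Pharmacopoeia 1st fluid for dissolution testing, adjusted to pH 1.2.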

A short description of data set [5]: Metabolic stability in rat liver microsomes assessed as parent compound remaining at 5 uM after 1 hr. Type of data set: ADME, Microsome. The note with it: read-out: Stability. In outline: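 Compound (5 μM) was incubated with rat liver microsomes ([…]) for 1 h. Percent of compound remaining was reported.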
On the technique in general: Liver microsomes are a subcellular fraction often used to study metabolism.

Data set [6] can be described thus: Metabolic stability in human liver microsomes assessed as parent compound remaining at 5 uM after 1 hr. Type of data set: ADME, Microsome. The note with it: read-out: Stability. The procedure, abridged:
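Compound (5 μM) was incubated with human liver microsomes ([…]) for 1 h. Percent of compound remaining was reported.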

`CC1(C)C[C@]2(CC[C@H](Oc3cc(N4CCc5cc(S(C)(=O)=O)ccc54)ncn3)CC2)CO1`: the EC50 (usually the midpoint of the concentration-response curve) in data set [1] stood at 0.015 µM. Further, the Intrinsic activity in data set [2] amounted to 87%. Besides, the solubility (commonly the concentration that dissolves in the medium under given conditions) was 19.8 µM (≈ 9.06 µg/mL) in data set [3] and 7 µM (≈ 3.2 µg/mL) in data set [4].

Regarding `Cc1c(O[C@H]2CC[C@]3(CC2)COC(C)(C)C3)ncnc1N1CCc2cc(S(C)(=O)=O)ccc21`, in data set [1], the EC50 was > 1 µM. Besides, the Intrinsic activity in data set [2] worked out at 38%. The solubility was found to be 25.5 µM (≈ 12 µg/mL) in data set [3] and 2.8 µM (≈ 1.32 µg/mL) in data set [4].

In the case of `Cc1c(Oc2ccc(S(C)(=O)=O)cc2F)ncnc1O[C@H]1CC[C@]2(CC1)COC(C)(C)C2`, the EC50 in data set [1] worked out at 0.059 µM. Further, the Intrinsic activity in data set [2] was 62%. The solubility was 33.4 µM (≈ 15.5 µg/mL) in data set [3] and < 0.5 µM in data set [4].

`CC(C)c1c(Nc2ccc(S(C)(=O)=O)cc2F)ncnc1O[C@H]1CC[C@]2(CC1)COC(C)(C)C2`: in data set [1], the EC50 was determined as 0.098 µM. Further, in data set [2], the Intrinsic activity stood at 61%. Also, the solubility was 4.3 µM (≈ 2.11 µg/mL) in data set [3] and 0.7 µM (≈ 0.344 µg/mL) in data set [4].

Turning to `CCc1c(Nc2ccc(S(C)(=O)=O)cc2F)ncnc1O[C@H]1CC[C@]2(CC1)COC(C)(C)C2`, the concentration for a half-maximal effect (EC50) in data set [1] is 0.042 µM. Further, in data set [2], the Intrinsic activity worked out at 82%. The values for the solubility in data set [3] and in data set [4] were 67.5 µM (≈ 32.2 µg/mL) and 4.6 µM (≈ 2.2 µg/mL), respectively.

For `Cc1c(O[C@H]2CC[C@]3(CC2)COC(C)(C)C3)ncnc1N(C)c1ccc(S(C)(=O)=O)cc1F`, in data set [1], the EC50 was > 1 µM. The Intrinsic activity in data set [2] turned out to be 17%. The results for the solubility in data set [3] and in data set [4] were 42.5 µM (≈ 20.3 µg/mL) and 13 µM (≈ 6.21 µg/mL), respectively.

As to `CC1(C)C[C@]2(CC[C@H](c3nc(COc4ccc(-n5cnnn5)cc4)cs3)CC2)CO1`, the EC50 in data set [1] is 0.085 µM. For the same compound, the Intrinsic activity in data set [2] turned out to be 79%.

In the case of `Cc1c(Nc2ccc(S(C)(=O)=O)cc2F)ncnc1O[C@H]1CC[C@]2(CC1)COC(C)(C)C2`, the concentration for a half-maximal effect (EC50) in data set [1] came out at 0.013 µM. The Intrinsic activity in data set [2] stood at 91%. Also, the solubility came to 15.8 µM (≈ 7.32 µg/mL) in data set [3] and 5.3 µM (≈ 2.46 µg/mL) in data set [4].

On to `CC(O[C@H]1CC[C@]2(CC1)COC(C)(C)C2)c1nc(-c2ccc(S(C)(=O)=O)c(F)c2)no1` (some centres undefined), for which the EC50 in data set [1] stood at 0.089 µM. In addition, in data set [2], the Intrinsic activity is 109%.

As to `CC1(C)C[C@]2(CC[C@H](Oc3ncnc4c3CCN4c3ccc(S(C)(=O)=O)cc3F)CC2)CO1`, the EC50 in data set [1] is 0.005 µM. Moreover, the Intrinsic activity in data set [2] came to 90%. In addition, the solubility in data set [3] is 15.2 µM (≈ 7.23 µg/mL); in data set [4], 18.9 µM (≈ 8.99 µg/mL).

As for `Cc1c(Nc2ccc(S(C)(=O)=O)cc2)ncnc1O[C@H]1CC[C@]2(CC1)COC(C)(C)C2`, the 50% effective concentration (EC50) in data set [1] was determined as 0.139 µM. Besides, in data set [2], the Intrinsic activity was 92%. Also, the values for the solubility in data set [3] and in data set [4] were 8.6 µM (≈ 3.83 µg/mL) and 4.4 µM (≈ 1.96 µg/mL), respectively.

For the compound `Cc1c(Nc2ccc(S(C)(=O)=O)cc2F)ncnc1N(C)[C@H]1CC[C@]2(CC1)COC(C)(C)C2`, the concentration for a half-maximal effect (EC50) in data set [1] is 0.045 µM. Also, in data set [2], the Intrinsic activity was found to be 128%. Also, the remaining at 1 h, 5 µM in data set [5] was determined as 93%; in data set [6], 91%. Further, the solubility in data set [3] was 49.8 µM (≈ 23.7 µg/mL); in data set [4], > 475 µM.

On to `CN(c1ncnc2c1CCN2c1ccc(S(C)(=O)=O)cc1F)[C@H]1CC[C@]2(CC1)COC(C)(C)C2`, for which the half-maximal effective concentration (EC50) in data set [1] was found to be 0.039 µM. Besides, the Intrinsic activity in data set [2] is 118%. Further, the remaining at 1 h, 5 µM in data set [5] is 94%; in data set [6] it was 99%. Besides, the solubility in data set [3] was 75.3 µM (≈ 36.8 µg/mL); in data set [4] it was > 475 µM.

Turning to `CN(c1cc(N2CCc3cc(S(C)(=O)=O)ccc32)ncn1)[C@H]1CC[C@]2(CC1)COC(C)(C)C2`, the half-maximal effective concentration (EC50) in data set [1] stood at 0.016 µM. In data set [2], the Intrinsic activity is 108%. Further, the remaining at 1 h, 5 µM in data set [5] is 80%; in data set [6] it was 89%. The solubility stood at 24.3 µM (≈ 11.4 µg/mL) in data set [3] and 418 µM (≈ 197 µg/mL) in data set [4].

In the case of `Cc1c(Nc2ccc(C(=O)N(C)C)cc2F)ncnc1O[C@H]1CC[C@]2(CC1)COC(C)(C)C2`, in data set [1], the EC50 was determined as 0.033 µM. For the same compound, the Intrinsic activity in data set [2] was found to be 101%. Also, the figures for the remaining at 1 h, 5 µM in data set [5] and in data set [6] were 44% and 77%, respectively. The figures for the solubility in data set [3] and in data set [4] were 65.2 µM (≈ 29.8 µg/mL) and 128 µM (≈ 58.7 µg/mL), respectively.
